Measurements from ChEMBL document CHEMBL1124895, “Synthesis and biological evaluation of some cyclic phosphoramidate nucleoside derivatives” (1990).
≈ marks a conversion by molar mass, not a printed value.

Assays:
Type in all cases: functional
[1] = Antiviral Activity against herpes simplex virus-2 (G) in rabbit kidney cell; details: Oryctolagus cuniculus
[2] = Antiviral Activity against herpes simplex virus-1 (F) in rabbit kidney cell; details: Oryctolagus cuniculus
[3] = Antiviral Activity against vesicular stomatitis virus in rabbit kidney cell; details: Oryctolagus cuniculus
[4] = Antiviral Activity against herpes simplex virus-1 (KOS) in rabbit kidney cell; details: Oryctolagus cuniculus
[5] = Antiviral Activity against vaccinia virus in rabbit kidney cell; details: Oryctolagus cuniculus
[6] = system: Raji; test: Inhibitory activity against Raji cell line; details: Homo sapiens, read-out: ID50 (the source's name)
Summary of the method: (§1)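 Tumour cells, (5-7.5) × 10^4 per well in growth medium, exposed to varying compound concentrations and allowed to proliferate 48 or 72 h at 37 °C in humidified CO2 atmosphere; cell counts by Coulter counter; value is 50% inhibitory dose. FM3A TK- and TK-/HSV-2 TK+ lines derived from FM3A/0 and grown in the same medium.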

[7] = Antiviral Activity against herpes simplex virus-2 (Lyons) in rabbit kidney cell; details: Oryctolagus cuniculus
[8] = Antiviral Activity against herpes simplex virus-1 (McIntyre) in rabbit kidney cell; details: Oryctolagus cuniculus
[9] = Antiviral Activity against herpes simplex virus-1 TK- B2006 in rabbit kidney cell; details: Oryctolagus cuniculus
[10] = system: MOLT-4F; test: Inhibitory activity against Molt/4F cell line; details: Homo sapiens, read-out: ID50 (the source's name); summary of the method: as §1
[11] = Antiviral Activity against herpes simplex virus-1 TK- VMW 1837 in rabbit kidney cell; details: Oryctolagus cuniculus
[12] = system: FM3A; test: Inhibitory activity against FM3A TK-/HSV-2 TK+ cell line; details: Mus musculus, […] TK-/HSV-2 TK+; read-out: ID50 (the source's name); summary of the method: as §1
[13] = system: L1210; test: Inhibitory activity against L1210 cell line; details: Mus musculus, read-out: ID50 (the source's name); summary of the method: as §1
[14] = system: FM3A; test: Inhibitory activity against FM3A/0 cell line; details: Mus musculus, read-out: ID50 (the source's name); summary of the method: as §1
[15] = Antiviral Activity against herpes simplex virus-2 (196) in rabbit kidney cell; details: Oryctolagus cuniculus
[16] = system: FM3A; test: Inhibitory activity against FM3A TK- cell line; details: Mus musculus, read-out: ID50 (the source's name); summary of the method: as §1
[17] = system: Mus musculus; test: Compound was evaluated in nu/nu mice infected with TK- HSV-1 (VMW-1837) to increase the mean survival time when applied topically at 10% after 52 days
Summary of the method: (§2)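 Athymic nu/nu mice, 25-30 days old, 15-20 g, inoculated intracutaneously in lumbosacral area with TK- HSV-1 VMW 1837, 10^5 CCID50 in 50 μL; topical 10% (v/v in DMSO) applied four times daily for 5 days from infection; DMSO placebo. Mean day of lesions/hind-leg paralysis and survival followed 52 days; survivors counted as 52-day.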

[18] = system: Mus musculus; test: Tested for the appearance of skin lesions or paralysis of the legs after 39 days when administered intraperitoneally at 100 mg/kg per day; details: route intraperitoneal
Summary of the method: (§3)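 Athymic nu/nu mice, 25-30 days old, 15-20 g, inoculated intracutaneously in lumbosacral area with TK- HSV-1 VMW 1837, 10^5 CCID50 in 50 μL; intraperitoneal dosing 100 mg/kg per day, twice daily for 5 days from infection, in carboxymethylcellulose or water. Mean day of lesions/hind-leg paralysis and mean survival recorded over 39 days; survivors counted as 39-day.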

[19] = system: Mus musculus; test: Compound was evaluated in nu/nu mice infected with TK- HSV-1 (VMW-1837) to increase the mean survival time when administered intraperitoneally at 100 mg/kg per day after 39 days; details: route intraperitoneal; summary of the method: as §3
[20] = system: Mus musculus; test: Tested for the appearance of skin lesions or paralysis of the legs after 52 days when applied topically at 10% after 52 days; summary of the method: as §2

Row | Compound | MIC [1] [µg/mL] | MIC [2] [µg/mL] | MIC [3] [µg/mL] | MIC [4] [µg/mL] | MIC [5] [µg/mL] | IC50 [6] [µg/mL] | MIC [7] [µg/mL] | MIC [8] [µg/mL] | MIC [9] [µg/mL] | IC50 [10] [µg/mL] | MIC [11] [µg/mL] | IC50 [12] [µg/mL] | IC50 [13] [µg/mL] | IC50 [14] [µg/mL] | MIC [15] [µg/mL] | IC50 [16] [µg/mL] | Mean survival time [17] [days] | Activity [18] | Mean survival time [19] [days] | Activity [20]
1 | CN1CC(CC2SCCCS2)OP1(=O)OC[C@H]1O[C@@H](n2cc(/C=C/Br)c(=O)[nH]c2=O)C[C@@H]1O (stereo partly specified) | 150 (≈ 257 µM) | 150 (≈ 257 µM) | > 200 | 200 (≈ 342 µM) | 200 (≈ 342 µM) | > 100 | > 200 | > 200 | 150 (≈ 257 µM) | > 100 | 300 (≈ 513 µM) | 0.018 (≈ 0.0308 µM) | > 100 | 48 (≈ 82.1 µM) | > 200 | 32 (≈ 54.8 µM) |  |  |  | 
2 | CN1CCOP1(=O)OCCOCn1cnc2c(O)nc(N)nc21 (stereo unspecified) | 0.2 (≈ 0.581 µM) |  | > 400 | 0.2 (≈ 0.581 µM) | 400 (≈ 1160 µM) | > 100 |  |  |  | > 100 |  |  | > 100 | > 100 |  |  |  |  |  | 
3 | Nc1nc2c(ncn2COCCO)c(=O)[nH]1 [ACYCLOVIR] | 0.02 (≈ 0.0888 µM) | 0.1 (≈ 0.444 µM) | > 400 | 0.2 (≈ 0.888 µM) | 150 (≈ 666 µM) | > 100 | 0.1 (≈ 0.444 µM) | 0.2 (≈ 0.888 µM) | 20 (≈ 88.8 µM) | > 100 | 10 (≈ 44.4 µM) | 0.0009 (≈ 0.004 µM) | 41 (≈ 182 µM) | 17 (≈ 75.5 µM) | 0.07 (≈ 0.311 µM) | 0.62 (≈ 2.75 µM) | 46.2 | 17.2 | 30.4 | 40.8
4 | COC(CC1CN(C)P(=O)(OC[C@H]2O[C@@H](n3cc(/C=C/Br)c(=O)[nH]c3=O)C[C@@H]2O)O1)Sc1ccccc1 (stereo partly specified) | > 400 | 0.1 (≈ 0.162 µM) | > 400 | 0.1 (≈ 0.162 µM) | ≥ 400 | > 100 | > 400 | 0.4 (≈ 0.647 µM) | > 400 | > 100 | > 400 | 0.003 (≈ 0.00485 µM) | > 100 | 82 (≈ 133 µM) | > 400 | 12.4 (≈ 20.1 µM) |  |  |  | 
5 | CN1CCOP1(=O)OC[C@H]1O[C@@H](n2cc(/C=C/Br)c(=O)[nH]c2=O)C[C@@H]1O (stereo partly specified) | 10 (≈ 22.1 µM) | 0.07 (≈ 0.155 µM) | > 400 | 0.02 (≈ 0.0442 µM) | 20 (≈ 44.2 µM) | > 100 | 200 (≈ 442 µM) | 0.04 (≈ 0.0885 µM) | > 400 | > 100 | > 400 | 0.0008 (≈ 0.00177 µM) | 90 (≈ 199 µM) | 48 (≈ 106 µM) | > 400 | 1.3 (≈ 2.87 µM) |  |  |  | 
6 | O=c1[nH]c(=O)n([C@H]2C[C@H](O)[C@@H](CO)O2)cc1/C=C/Br [BRIVUDINE] | 2 (≈ 6 µM) | 0.01 (≈ 0.03 µM) | > 400 | 0.02 (≈ 0.06 µM) | 7 (≈ 21 µM) | 73 (≈ 219 µM) | 20 (≈ 60 µM) | 0.01 (≈ 0.03 µM) | 100 (≈ 300 µM) | > 100 | 300 (≈ 901 µM) | 0.0005 (≈ 0.0015 µM) | 22 (≈ 66 µM) | 9.4 (≈ 28.2 µM) | 100 (≈ 300 µM) | 0.31 (≈ 0.931 µM) | 39.6 | 10.2 | 33.8 | 8.2
